Measurements published in ChEMBL document CHEMBL2021883, “Amino acid, dipeptide and pseudodipeptide conjugates of ring-substituted 8-aminoquinolines: synthesis and evaluation of anti-infective, β-haematin inhibition and cytotoxic activities” (Eur J Med Chem, 2012).
≈ marks a conversion by molar mass, not a printed value. Calls of active or inactive are those of the source. Unless noted, the rule behind the calls is not given here.

What was measured:
Plasmodium falciparum [1] = assay: Antimalarial activity against chloroquine-sensitive Plasmodium falciparum D6 assessed as plasmodial LDH activity; assay type: functional, organism-based
Plasmodium falciparum [2] = assay: Antimalarial activity against chloroquine-resistant Plasmodium falciparum W2 assessed as plasmodial LDH activity; assay type: functional, organism-based
Vero = assay: Cytotoxicity against african green monkey Vero cells upto 23.8 […] by neutral dye assay; assay type: cell-based, Chlorocebus sabaeus
In short: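 Vero monkey kidney cells were exposed to compound up to a highest concentration of 23.8, with viability read by neutral red uptake.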

[3] = Inhibition of beta-hematin formation; assay type: functional
Leishmania donovani = assay: Antileishmanial activity against Leishmania donovani promastigote by Alamar Blue assay; assay type: functional, organism-based
Staphylococcus aureus [4] = assay: Antimicrobial activity against Staphylococcus aureus ATCC 29213 by CLSI method; assay type: functional, organism-based
Staphylococcus aureus [5] = assay: Antimicrobial activity against methicillin-resistant Staphylococcus aureus ATCC 43300 by CLSI method; assay type: functional, organism-based
[6] = tested on: Mycobacterium intracellulare; assay: Antimicrobial activity against Mycobacterium intracellulare ATCC 23068 by Franzblau method; assay type: functional, organism-based
Escherichia coli = assay: Antimicrobial activity against Escherichia coli ATCC 35218 by CLSI method; assay type: functional, organism-based
Pseudomonas aeruginosa = assay: Antimicrobial activity against Pseudomonas aeruginosa ATCC 27853 by CLSI method; assay type: functional, organism-based
In short: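 Antibacterial testing used CLSI/NCCLS broth dilution for aerobically growing bacteria, with 20 as the highest test concentration.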

[7] = Selectivity index, ratio of IC50 for african green monkey Vero cells to IC50 for chloroquine-resistant Plasmodium falciparum W2; assay type: toxicity, cell-based; conditions: Vero cells versus Plasmodium falciparum W2, read-out: Ratio IC50
Aspergillus fumigatus = assay: Antifungal activity against Aspergillus fumigatus; assay type: functional, organism-based
In short: (§1)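 Yeasts and A. fumigatus were tested by broth microdilution following the NCCLS antifungal standards. The highest test concentration was 20.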

Cryptococcus neoformans = assay: Antifungal activity against Cryptococcus neoformans; assay type: functional, organism-based; in short: as §1
Candida albicans [8] = assay: Antifungal activity against Candida albicans at 20 ug/ml; assay type: functional, organism-based
In short: (§2)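 Broth dilution antifungal testing followed the NCCLS reference method for yeasts, with 20 as the highest test concentration. MIC was the lowest concentration with no detectable growth. MFC was the lowest concentration killing the organism.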

Candida albicans [9] = assay: Fungicidal activity against Candida albicans at 20 ug/ml; assay type: functional, organism-based; in short: as §2
[10] = Leishmania donovani, read-out: IC50

Row | SMILES | IC50 (Plasmodium falciparum [1]) | IC50 (Plasmodium falciparum [2]) | IC50 (Vero) | IC50 [3] | IC50 (Leishmania donovani) | IC90 (Leishmania donovani) | Activity (Staphylococcus aureus [4]) | Activity (Staphylococcus aureus [5]) | Activity [6] | Activity (Escherichia coli) | Activity (Pseudomonas aeruginosa) | other results
1 | COc1cc(NC(C)CCCNC(=O)C[C@@H](NC(=O)[C@H](N)CCCCN)C(=O)O)c2nc(C(C)(C)C)ccc2c1 (some centres not stated) | Not Active | Not Active | Non-toxic | > 1000 µM | Not Active | inactive | inactive | inactive | inactive | inactive | inactive | 
2 | COc1cc(NC(C)CCCNC(=O)CC[C@@H](NC(=O)[C@H](N)CCCNC(=N)N)C(=O)O)c2ncccc2c1 (some centres not stated) | Not Active | Not Active | Non-toxic | > 1000 µM | Not Active | inactive | inactive | inactive | inactive | inactive | inactive | 
3 | COc1cc(NC(C)CCCNC(=O)CC[C@H](NC(=O)[C@@H](N)CCCCN)C(=O)O)c2ncccc2c1 (some centres not stated) | Not Active | Not Active | Non-toxic |  | Not Active | inactive | inactive | inactive | inactive | inactive | inactive | 
4 | COc1cc(NC(C)CCCNC(=O)CC[C@H](NC(=O)[C@@H](N)CCCN)C(=O)O)c2ncccc2c1 (some centres not stated) | Not Active | Not Active | Non-toxic | > 1000 µM | Not Active | inactive | inactive | inactive | inactive | inactive | inactive | 
5 | COc1cc(NC(C)CCCN)c2ncccc2c1 (configuration not stated) [PRIMAQUINE] |  |  | Non-toxic | > 1000 µM |  | inactive |  |  |  |  |  | 
6 | COc1cc(NC(C)CCCNC(=O)[C@H](CCCNC(=N)N)NC(=O)[C@@H](N)CCCNC(=N)N)c2ncccc2c1 (some centres not stated) | Not Active |  | Non-toxic | 81 µM | Not Active | inactive | inactive | inactive | inactive | inactive | inactive | IC50 (Plasmodium falciparum [2]; Plasmodium falciparum, W2, read-out: IC50): 4.76 µg/mL (≈ 8.33 µM); selectivity ratio [7]: > 5; Activity (Aspergillus fumigatus): inactive; IC50 (Cryptococcus neoformans): 4.5 µg/mL (≈ 7.87 µM); MFC (Cryptococcus neoformans): 10 µg/mL (≈ 17.5 µM); MIC (Cryptococcus neoformans): 10 µg/mL (≈ 17.5 µM); Activity (Candida albicans [8]): inactive; Activity (Candida albicans [9]): inactive
7 | COc1cc(NC(C)CCCNC(=O)CC[C@@H](NC(=O)[C@H](N)CCCN)C(=O)O)c2ncccc2c1 (some centres not stated) | Not Active | Not Active | Non-toxic | > 1000 µM | Not Active | inactive | inactive | inactive | inactive | inactive | inactive | 
8 | COc1cc(NC(C)CCCN)c2nc(C(C)(C)C)ccc2c1 (configuration not stated) |  |  |  | 2.9 µM |  |  |  |  |  |  |  | 
9 | COc1cc(NC(C)CCCNC(=O)CC[C@@H](NC(=O)[C@H](N)CCCN)C(=O)O)c2nc(C(C)(C)C)ccc2c1 (some centres not stated) | Not Active | Not Active | Non-toxic | > 1000 µM | Not Active | inactive | inactive | inactive | inactive | inactive | inactive | 
10 | COc1cc(NC(C)CCCNC(=O)C[C@@H](NC(=O)[C@H](N)CCCN)C(=O)O)c2ncccc2c1 (some centres not stated) | Not Active | Not Active | Non-toxic | > 1000 µM | Not Active | inactive | inactive | inactive | inactive | inactive | inactive | Activity (Aspergillus fumigatus): inactive; IC50 (Cryptococcus neoformans): 7 µg/mL (≈ 14.3 µM); MFC (Cryptococcus neoformans): 10 µg/mL (≈ 20.5 µM); MIC (Cryptococcus neoformans): 10 µg/mL (≈ 20.5 µM); Activity (Candida albicans [8]): inactive; Activity (Candida albicans [9]): inactive
11 | COc1cc(NC(C)CCCNC(=O)NCCC[C@@H](N)C(=O)O)c2ncccc2c1 (some centres not stated) | Not Active | Not Active | Non-toxic | > 1000 µM | Not Active | inactive | inactive | inactive | inactive | inactive | inactive | 
12 | COc1cc(NC(C)CCCNC(=O)NCCCC[C@H](N)C(=O)O)c2ncccc2c1 (some centres not stated) | Not Active | Not Active | Non-toxic | > 1000 µM | Not Active | inactive | inactive | inactive | inactive | inactive | inactive | 
13 | N=C(N)c1ccc(OCCCCCOc2ccc(C(=N)N)cc2)cc1 [PENTAMIDINE] |  |  |  |  |  |  |  |  |  |  |  | IC90 (Leishmania donovani; Leishmania donovani): 3.8 µg/mL (≈ 11.2 µM)
14 | COc1cc(NC(C)CCCNC(=O)[C@@H](CCCCN)NC(=O)[C@H](N)CCCCN)c2ncccc2c1 (some centres not stated) | Not Active | Not Active | Non-toxic | 310 µM |  |  | inactive | inactive | inactive | inactive | inactive | IC90 (Leishmania donovani; Leishmania donovani): 7 µg/mL (≈ 13.6 µM); IC50 (Leishmania donovani; [10]): 3.5 µg/mL (≈ 6.79 µM); Activity (Aspergillus fumigatus): inactive; IC50 (Cryptococcus neoformans): 3.5 µg/mL (≈ 6.79 µM); MFC (Cryptococcus neoformans): 5 µg/mL (≈ 9.7 µM); MIC (Cryptococcus neoformans): 5 µg/mL (≈ 9.7 µM); Activity (Candida albicans [8]): inactive; Activity (Candida albicans [9]): inactive
15 | COc1cc(NC(C)CCCNC(=O)CC[C@H](NC(=O)[C@@H](N)CCCN)C(=O)O)c2nc(C(C)(C)C)ccc2c1 (some centres not stated) | Not Active | Not Active | Non-toxic | > 1000 µM | Not Active | inactive | inactive | inactive | inactive | inactive | inactive | Activity (Aspergillus fumigatus): inactive; IC50 (Cryptococcus neoformans): 15 µg/mL (≈ 26.8 µM); MFC (Cryptococcus neoformans): 20 µg/mL (≈ 35.8 µM); MIC (Cryptococcus neoformans): 20 µg/mL (≈ 35.8 µM); Activity (Candida albicans [8]): inactive; Activity (Candida albicans [9]): inactive
16 | COc1cc(NC(C)CCCNC(=O)CC[C@@H](NC(=O)[C@H](N)CCCCN)C(=O)O)c2ncccc2c1 (some centres not stated) | Not Active | Not Active | Non-toxic | > 1000 µM |  |  | inactive | inactive | inactive | inactive | inactive | IC90 (Leishmania donovani; Leishmania donovani): 36 µg/mL (≈ 69.7 µM); IC50 (Leishmania donovani; [10]): 20.1 µg/mL (≈ 38.9 µM)
17 | COc1cc(NC(C)CCCNC(=O)C[C@H](NC(=O)[C@@H](N)CCCN)C(=O)O)c2ncccc2c1 (some centres not stated) |  |  |  |  |  |  | inactive | inactive | inactive | inactive | inactive | 
18 | COc1cc(NC(C)CCCNC(=O)CC[C@H](NC(=O)[C@@H](N)CCCCN)C(=O)O)c2nc(C(C)(C)C)ccc2c1 (some centres not stated) | Not Active | Not Active | Non-toxic | > 1000 µM | Not Active | inactive | inactive | inactive | inactive | inactive | inactive | Activity (Aspergillus fumigatus): inactive; IC50 (Cryptococcus neoformans): 15 µg/mL (≈ 26.2 µM); MFC (Cryptococcus neoformans): 20 µg/mL (≈ 34.9 µM); MIC (Cryptococcus neoformans): 20 µg/mL (≈ 34.9 µM); Activity (Candida albicans [8]): inactive; Activity (Candida albicans [9]): inactive
19 | COc1cc(NC(C)CCCNC(=O)CC[C@@H](NC(=O)[C@H](N)CCCNC(=N)N)C(=O)O)c2nc(C(C)(C)C)ccc2c1 (some centres not stated) | Not Active | Not Active | Non-toxic | > 1000 µM | Not Active | inactive | inactive | inactive | inactive | inactive | inactive | 
20 | COc1cc(NC(C)CCCNC(=O)NCCCC[C@H](N)C(=O)O)c2nc(C(C)(C)C)ccc2c1 (some centres not stated) | Not Active | Not Active | Non-toxic | > 1000 µM | Not Active | inactive | inactive | inactive | inactive | inactive | inactive | 
21 | O=C(O)c1cn(C2CC2)c2cc(N3CCNCC3)c(F)cc2c1=O [CIPROFLOXACIN] |  |  |  |  |  |  |  |  |  |  |  | MIC [6]: 0.63 µg/mL (≈ 1.9 µM)
